In the library only some 2.5% were active in any assay of this set; here they are far more common.
PAX8 reporter – inhibitors of PAX8 transcriptional activity in RMG-I cells; inhibition, % at 12.6 µM; AID 652154; actives 1.2% (n = 360,000); RMG-I TPO-luciferase reporter, SteadyGlo, 24 h;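 active = mean replicate inhibition at least 60% with every replicate also reaching 60%; inconclusive = only one of the two criteria is met; inactive = mean below 60% and not all replicates reaching 60%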;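 also: luciferase light reporting Pax8 driven TPO promoter activity; plate controls were median of neutral control wells for no effect and mitoxantrone controls for full effect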
N-glyco inh – N-linked glycosylation inhibition. actives 0.23% (n = 360,000). AID 588692. D54 ERlucT glycosylation luciferase reporter, 24 h; percent of 100 nM tunicamycin response. reporter increase, % at 12.5 µM;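 active = mean luciferase reporter signal, scaled so untreated is 0 and the glycosylation-blocking control 100, at or above a set limit in every replicate; inconclusive = mean reaches the limit but not every replicate does; inactive = mean below the limit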;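 also: luciferase carries N-glycosylation sites so blocking glycosylation raises the light; 0% = median of neutral control wells and 100% = median of 100 nM tunicamycin wells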
Env fusion inh – inhibitors of HIV Env-mediated cell fusion; HeLa-JRFL Env/CEM21 cell fusion, luciferase; inhibition, % at 12.3 µM; actives 1.1% (n = 360,000);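 active = mean replicate inhibition score of at least 50 and every replicate individually at or above 50; inconclusive = only one of the two criteria met; inactive = mean below 50 and not all replicates reaching 50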;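 also: 0% = plate neutral controls and 100% = maraviroc near 300 nM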
FN deposition inh – fibronectin deposition inhibition; actives 0.086% (n = 350,000); AH1F fibroblasts, Alexa488-fibronectin deposition fluorescence, overnight; AID 743247; inhibition, % at 12.6 µM;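 active = mean inhibition across replicates of 30% or more, regardless of how many single replicates reach that level; inconclusive = mean under 30% yet at least half of replicates reach 30%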;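 also: positive control wells lacked labelled fibronectin entirely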
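Assay system: AH1F fibroblasts / Quantity: 10000 cells per well / Medium: DMEM plus 2% serum, read in PBS / Reagent: labelled fibronectin 24 nM / Dosing: single dose, pinned / Times: 1 h cell attachment, overnight exposure to compound and label / Signal: fluorescence, ex 485 nm, em 525 nm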
EWS-Fli inh – inhibitors of EWS/Fli oncoprotein transcriptional activity. inhibition, % at 12.6 µM. AID 651661. actives 0.67% (n = 350,000). A673 NR0B1-luciferase reporter, viability-normalised;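 active = mean inhibition of at least 50% after viability correction, with every replicate also passing that limit; inconclusive = mean reaches 50% but only one of two replicates passes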;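 also: firefly luciferase signal divided by Alamar Blue viability fluorescence both relative to DMSO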
AF4-AF9 inh – MLL-AF4/AF9 protein interaction inhibition | P42568 | actives 0.47% (n = 350,000) | inhibition, % at 10 µM | AID 651704 | AlphaScreen, biotin-AF4 peptide binding to FLAG-AF9;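 active = every replicate reaching a set inhibition limit, whatever the replicate mean, cut at about 25% in these data; inconclusive = mean inhibition reaches that limit but some replicates miss it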;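 also: 0% = plate neutral control median and 100% = total signal loss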
Target sequence (P42568 whole entry, looked up): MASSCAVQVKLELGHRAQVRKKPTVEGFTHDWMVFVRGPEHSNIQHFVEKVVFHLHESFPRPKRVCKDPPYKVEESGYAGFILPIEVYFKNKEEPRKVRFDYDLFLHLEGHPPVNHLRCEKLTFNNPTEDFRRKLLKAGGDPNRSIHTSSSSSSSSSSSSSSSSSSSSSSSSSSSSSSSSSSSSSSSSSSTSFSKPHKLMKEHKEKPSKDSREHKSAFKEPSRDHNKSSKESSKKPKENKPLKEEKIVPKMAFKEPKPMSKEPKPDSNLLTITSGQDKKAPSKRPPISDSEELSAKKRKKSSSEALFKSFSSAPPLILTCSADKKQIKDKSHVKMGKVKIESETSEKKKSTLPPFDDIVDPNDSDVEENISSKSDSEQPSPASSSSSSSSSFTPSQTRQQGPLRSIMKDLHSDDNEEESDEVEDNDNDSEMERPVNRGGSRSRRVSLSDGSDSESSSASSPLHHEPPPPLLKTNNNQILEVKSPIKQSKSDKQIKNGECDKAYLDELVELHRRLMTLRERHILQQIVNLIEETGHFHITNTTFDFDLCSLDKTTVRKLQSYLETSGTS
* = called active by the depositor; ? = inconclusive; . = no result shown; ! = not active in a repeat; [ ] = another dose, or the depositor's remark.

SMILES	PAX8 reporter	N-glyco inh	Env fusion inh	FN deposition inh	EWS-Fli inh	AF4-AF9 inh
CCC(C)Sc1cc(-c2nc3ccccn3c2NC2CCCCC2)ccc1OC (stereo not given)	34.4	-4.9	59.1*!	-16.3	29.9	4.2
O=C(Cc1ccccn1)N[C@@H]1CC[C@@H](CCn2cc(-c3ccccc3)nn2)O[C@H]1CO	99.2*	.	11.8[16.7 µM]	.	3.1	1.4
Cc1nnc(NC(=O)CSc2nnc(CCNC(=O)c3ccccc3F)n2C)s1	15.5	3.4	-2.7	-5.8	12.8	42.3*
C[C@H](CO)N1C[C@H](C)[C@H](CN(C)S(=O)(=O)c2ccc(C(F)(F)F)cc2)OCc2ccccc2-c2c(n(C)c3ccccc23)C1=O	53.7	.	.	-13.0	-8.0	-2.4
COc1ccc(/C=N/NC(=O)CCn2cnc(-c3ccccc3)c2-c2ccccc2)cc1	17.9	4.3	-7.5	-10.2	51.4*	16.4
O=C(C[C@@H]1CC[C@@H]2[C@H](COC[C@H](O)CN2S(=O)(=O)c2ccc(F)cc2)O1)N[C@@H]1CCN(Cc2ccccc2)C1	-1.3	.	.	-10.1	-5.4	2.0
O=[N+]([O-])c1cc2c(ccc3occc32)o1	106.9*	.	-0.1	9.3	36.8	-0.3
Cc1ccc2nc(-c3ccco3)c(Cc3ccccc3)n2c1	66.1*	0.7	-21.7	16.7	-68.6	4.9
COCC(=O)Nc1ccc2c(c1)C(=O)N(C)[C@H]1CC[C@H](CC(=O)NC3CCCC3)O[C@H]1CO2	0.8	.	56.8*[16.7 µM]	-0.4	-8.8	.
Cc1cc(N2CCCC2=O)cc(C)c1S(=O)(=O)NCCOc1ccc(C(C)(C)C)cc1	30.4	-6.5	84.8*	1.0	.	.
C[C@@H]1CCCCO[C@H](CN(C)S(=O)(=O)c2ccccc2)[C@@H](C)CN([C@H](C)CO)C(=O)c2cc(NC(=O)CCCCCC(=O)Nc3ccccc3N)ccc2O1	7.1	.	.	10.4	.	-1.0
COc1ccc(CC(=O)N(Cc2ccccc2)c2ccc(C)cc2)cc1OC	-0.8	31.4*	12.0	-0.6	4.5	1.9
CCOc1ccc(-c2nnc(-c3ccccc3)n2-c2ccccc2)cc1	-39.0	-1.8	-77.2	1.1	.	.
O=C(C[C@H]1C[C@H]2c3cc(NC(=O)C4CCC4)ccc3O[C@H]2[C@@H](CO)O1)NCC1CC1	4.9	.	-5.9[16.7 µM]	-15.4	-16.5	-1.4
O=C1c2cccc3cccc(c23)C(=O)N1CC1CCN(CC(O)COc2ccc3ccccc3c2)CC1 (stereo not given)	29.7	-5.5	-5.3	2.1	25.7	0.3
C[C@H]1CCCCO[C@H](CN(C)Cc2ccccc2)[C@@H](C)CN([C@@H](C)CO)C(=O)c2cc(NC(=O)Nc3ccc(C(F)(F)F)cc3)ccc2O1	120.1*	.	32.0[16.7 µM]	9.9	41.3	0.0
COc1cccc(CNc2nc3cc(-c4ccccc4)sc3c(=O)n2C)c1	18.9	-3.8	63.0*	-15.9	-2.5	-7.5
CC(C)[C@@H](C)NC(=O)N(C)C[C@@H]1OCc2ccccc2-c2c(n(C)c3ccccc23)C(=O)N([C@@H](C)CO)C[C@@H]1C	.	.	.	11.5	-6.4	-2.5
COc1ccc(OCC(=O)Nc2ccc3c(c2)nc(CCN2CCN(c4ccccn4)CC2)n3C)cc1	17.0	-3.7	29.0	-5.0	1.5	2.6
COc1ccc(S(=O)(=O)N(C)C[C@@H]2Oc3ccc(NC(=O)Nc4ccc(C(F)(F)F)cc4)cc3CC(=O)N([C@H](C)CO)C[C@@H]2C)cc1	77.8*	.	8.3[16.7 µM]	.	43.9	-1.3
O=C1C(Cl)=C(NCc2cccnc2)C(=O)c2ccccc21	-14.6	-12.9	-7.6	13.1	58.5*	4.6
COc1ccc(S(=O)(=O)Nc2ccc3c(c2)C(=O)N([C@@H](C)CO)C[C@@H](C)[C@@H](CN(C)C(=O)Nc2cccc4ccccc24)OCCCC[C@H](C)O3)cc1	23.2	.	12.2[16.7 µM]	.	0.3	.
CCC(=O)N1CC2(C1)CN(S(C)(=O)=O)[C@@H](CO)c1c2c2ccc(OC)cc2n1C	.	.	.	.	-7.0	0.8
C[C@H](CO)N1C[C@H](C)[C@H](CN(C)S(=O)(=O)c2ccc(Cl)cc2)OCCCC[C@H](C)Oc2ccc(NS(=O)(=O)c3ccc(Cl)cc3)cc2C1=O	80.5*	.	-123.2[16.7 µM]	-5.1	3.8	.
CNCc1ccccc1Sc1cccc2ccccc12	.	-3.9	.	.	.	.
SMILES	PAX8 reporter	N-glyco inh	Env fusion inh	FN deposition inh	EWS-Fli inh	AF4-AF9 inh
C[C@@H]1CCCCO[C@@H](CN(C)C(=O)c2ccccc2)[C@@H](C)CN([C@@H](C)CO)C(=O)c2cc(NS(=O)(=O)c3cccs3)ccc2O1	-0.2	.	-21.0[16.7 µM]	3.0	3.4	-3.2
Cc1ccc(S(=O)(=O)N2CC[C@H]3[C@H](CO)Nc4ccc(-c5cccc(C(=O)N(C)C)c5)cc4[C@H]32)cc1	6.0	.	.	30.6*	-15.1	1.0
CC(C)CC#Cc1ccc2c(c1)O[C@H](CN(C)C(=O)c1cccc(F)c1)[C@H](C)CN([C@H](C)CO)S2(=O)=O	.	.	23.2[16.7 µM]	0.7	10.4	2.0
C[C@@H](C(=O)NCc1ccc(S(C)(=O)=O)cc1)[C@H]1C[C@]1(C)[C@H](NC(=O)OCc1ccccc1)c1ccccc1	8.7	.	55.2*	-0.1	-1.1	3.9
O=C(CCCN1C(=O)/C(=C\c2ccccc2)SC1=S)Nc1ccc(O)cc1	76.7*	-3.6	24.2	-0.6	3.1	12.3
C[C@@H]1CN([C@@H](C)CO)C(=O)Cc2cc(N(C)C)ccc2O[C@@H]1CN(C)Cc1ccc(-c2ccccc2)cc1	16.8	.	.	6.4	6.5	42.2*
Cc1ccccc1C(=O)N1CCN(c2ccccn2)CC1	.	-0.4	.	.	.	.
C[C@H](CO)N1C[C@H](C)[C@@H](CN(C)C(=O)Nc2ccc(F)cc2)Oc2ccc(NS(=O)(=O)c3ccc(F)cc3)cc2C1=O	.	.	-13.2[16.7 µM]	.	-1.8	-4.6
C[C@@H]1CCCCO[C@H](CN(C)Cc2ccccc2)[C@@H](C)CN([C@H](C)CO)C(=O)c2cc(NC(=O)CCCCCC(=O)Nc3ccccc3N)ccc2O1	14.1	.	.	-4.6	-20.1	1.5
C[C@@H]1CCCCO[C@H](CN(C)Cc2ccc(C(F)(F)F)cc2)[C@H](C)CN([C@@H](C)CO)C(=O)c2cc(NS(=O)(=O)c3ccc(Cl)cc3)ccc2O1	104.7*	.	?	-9.9	27.0	4.7
COc1ccc2cc3c(N)nn(C(=O)c4ccc(F)cc4)c3nc2c1	-18.8	-12.5	62.6*	-1.3	-28.9	6.6
COc1ccc([C@H]2CC(=O)C=C(c3cc(Cl)ccc3OC)C2)cc1	32.0	7.5	16.1	-2.8	46.9	4.1
C[C@@H]1CCCCO[C@H](CN(C)Cc2ccc(C(F)(F)F)cc2)[C@H](C)CN([C@@H](C)CO)C(=O)c2cc(NC(=O)Nc3ccc(F)cc3)ccc2O1	91.3*	.	44.0[16.7 µM]	-2.4	15.6	1.0
C[C@H](CO)N1C[C@H](C)[C@H](CN(C)C(=O)Nc2cccc3ccccc23)Oc2ncc(-c3ccc(F)cc3)cc2C1=O	15.9	.	39.3*[16.7 µM]	.	10.6	1.5

Screens from PubChem BioAssay.
